MT1-MMP act inh: MT1-MMP (human) activation inhibition; AID 651647; hit rate 0.061% among 360,000; P50281; HT1080 RFP-PRO-GFP cells, GFP/RFP ratio fluorescence, overnight; percent of plate control window, DMSO zero; GFP/RFP ratio change, % at 20 µM;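 active = GFP/RFP ratio change of at least 30% with cell ATP level not reduced by more than half and red fluorescence within 50% of control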
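Assay system: HT1080 RFP-PRO-GFP cells | Dosing: 20 µM single dose, 1% DMSO | Incubation: Cells overnight before dosing, compound overnight, 37 °C, 5% CO2 | Evaluation: GFP/RFP fluorescence ratio | Control set: DMSO-only wells and HT1080 RFP-L50D-GFP cell wells as references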
Efflux pump inh: blocks antifungal efflux pumps in multiplex yeast assay. S. cerevisiae Candida pump triplex, Nile Red efflux. hit rate 0.44% among 330,000. inhibition, % at 10 µM;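 active = plate passing quality check with inhibition over a set limit, or well fluorescence over plate mean plus 4 SD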;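 note: Nile Red retained in pooled yeast measured as flow cytometry median fluorescence; higher means more Nile Red kept so more efflux inhibition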
TAG inh: reduces triacylglycerol accumulation in H9c2 cells; Nile Red lipid (TAG) fluorescence; cells loaded with 200 µM oleic acid; inhibition, % at 12.5 µM; hit rate 0.66% among 230,000; AID 651582;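 active = pattern-corrected inhibition of lipid staining of at least 50% with the nuclear-stain viability signal not falling by more than 50%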
HGIII-sPLA2 inh: Inhibits HGIII-sPLA2 liposome hydrolysis, primary screen; QFRET BODIPY PC-A2 liposome hydrolysis, fluorescence; inhibition, % at 12.2 µM; hit rate 0.56% among 370,000; AID 743126;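 active = inhibition above mean plus 3 SD of compounds lying within the high and low control bounds, cut at about 19% in these data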
Target sequence (Q9NZ20 whole entry, looked up): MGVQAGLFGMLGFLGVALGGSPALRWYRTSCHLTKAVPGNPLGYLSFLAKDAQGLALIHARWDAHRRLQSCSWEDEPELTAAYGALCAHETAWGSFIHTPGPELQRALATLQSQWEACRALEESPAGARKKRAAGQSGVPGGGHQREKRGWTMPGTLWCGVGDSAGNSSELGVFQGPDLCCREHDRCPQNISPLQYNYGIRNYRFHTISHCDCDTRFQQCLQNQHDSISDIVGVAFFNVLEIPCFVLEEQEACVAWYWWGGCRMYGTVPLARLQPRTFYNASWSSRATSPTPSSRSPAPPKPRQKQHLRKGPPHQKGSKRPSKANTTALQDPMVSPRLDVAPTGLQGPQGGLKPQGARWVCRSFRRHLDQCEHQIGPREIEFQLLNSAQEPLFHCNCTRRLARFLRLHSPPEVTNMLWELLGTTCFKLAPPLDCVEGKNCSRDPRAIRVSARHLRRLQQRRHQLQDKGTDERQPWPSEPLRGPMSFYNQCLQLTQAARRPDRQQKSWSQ
Large screens that a line does not name were inactive. Only some compounds are listed: those with a hit (about 1.3% of all), similar ones and a draw of the others.

CCOC(=O)C1=C(C)N=c2s/c(=C/c3cccc([N+](=O)[O-])c3O)c(=O)n2C1c1ccc(OC)cc1OC (configuration not stated)	Efflux pump inh 0.7
COc1cccc2sc(Nc3nc(-c4ccncc4)cs3)nc12	TAG inh 57.5
COc1ccc(S[C@]2(C(=O)NCC(C)C)CC(=O)N[C@@H]2c2ccc(OC)cc2)cc1	none (no result: MT1-MMP act inh, Efflux pump inh, TAG inh)
CCN1CCN(c2cc(-c3ccccc3)nc3cc(-c4cccc(F)c4)nn23)CC1	Efflux pump inh 1.3
CC(C)C(=O)NC(c1ccco1)c1ccc2cccnc2c1O (configuration not stated)	TAG inh 72
COc1ccc(-c2cc(C(=O)O)c3c(C)nn(-c4ccccn4)c3n2)cc1	none (no result: MT1-MMP act inh, TAG inh)
COc1ccc(COc2cc(-c3cccc(OC)c3)nc3ccc(NC(=O)c4ccc(OC)cc4)cc23)cc1	TAG inh 57.4
O=S(=O)(O)c1cc(O)c2c(O)c(N=Nc3cc(Cl)ccc3O)c(S(=O)(=O)O)cc2c1	MT1-MMP act inh 77 (no result: TAG inh, HGIII-sPLA2 inh)
S=c1[nH]nc(-c2cc(-c3ccccc3)n[nH]2)n1/N=C/C(Br)=C/c1ccccc1	TAG inh 72
Cc1ccccc1CN1CCN(S(=O)(=O)c2ccc(F)cc2)CC1	none
CCC[C@H]1[C@@H](N(C)CC2CCCCC2)CC[C@@]23CCCN2C(=O)CCC[C@@H]13	none (no result: MT1-MMP act inh, Efflux pump inh, TAG inh)
CN(C)CCCN(C(=O)CCc1ccccc1)c1nc2ccc(Br)cc2s1	TAG inh 98.2
Cc1ccc(S(=O)(=O)NC(=O)Nc2ccc(N(C)C)cc2)cc1	TAG inh 60
COc1ccc(C2C(C(C)=O)=C(C)N=c3s/c(=C\c4cc(C)n(C)c4C)c(=O)n32)c(OC)c1 (configuration not stated)	Efflux pump inh 2.5
Cc1cc2[nH]c3c(c[n+](C)c4ccccc34)c2cc1C	TAG inh 127
CCOc1ccc2nc(NC(=O)Cc3cccs3)sc2c1	TAG inh 64.3 (no result: HGIII-sPLA2 inh)
CCCC(=O)NC(c1cccc([N+](=O)[O-])c1)c1ccc2cccnc2c1O (configuration not stated)	HGIII-sPLA2 inh 22 (no result: Efflux pump inh)
CN(C)CC/C=C1\c2ccc(F)cc2Sc2cc(F)c(Cl)cc21	TAG inh 61.4
COc1cc2c(c(OC)c1OC)-c1ccc(SC)c(=O)cc1C(NC(=O)c1ccccc1)CC2 (configuration not stated)	none (no result: Efflux pump inh)
S=C(NCC1CCCCC1)Nc1ccc(Oc2ccccc2)cc1	none (no result: TAG inh)
O=[N+]([O-])c1ccc(NCCCNS(=O)(=O)c2ccccc2)c(Cl)c1	none
C=CC[C@@H]1C=C(C)C[C@H](C)C[C@H](OC)[C@H]2O[C@@](O)(C(=O)C(=O)N3CCCC[C@H]3C(=O)O[C@H](/C(C)=C/[C@@H]3CC[C@@H](O)[C@H](OC)C3)[C@H](C)[C@@H](O)CC1=O)[C@H](C)C[C@@H]2OC	Efflux pump inh 1.1 (no result: MT1-MMP act inh, TAG inh, HGIII-sPLA2 inh)
CSc1cccc(NC(=S)N(CCCN2CCCC2)Cc2cccn2Cc2ccc(Cl)cc2)c1	TAG inh 57
CCn1c(=O)n2n(c1=O)[C@]1(C=C(C)C2)CN(Cc2ccc(OC)cc2OC)C(NC(=O)c2ccccc2)=N1	none (no result: MT1-MMP act inh, Efflux pump inh, TAG inh)
Cc1[nH]c2ccccc2c1-c1csc(N)n1	none (no result: TAG inh)
CC(C)C(=O)NC(c1cccc([N+](=O)[O-])c1)c1ccc2cccnc2c1O (configuration not stated)	HGIII-sPLA2 inh 23
COC(=O)C1=C(C)Nc2ncnn2C1c1ccccn1 (configuration not stated)	none (no result: TAG inh)
O=c1[nH]c(=S)[nH]c2nccnc12	none (no result: Efflux pump inh)
CS(=O)(=O)c1sc(C#N)c2c1C(=O)CC(c1ccccc1)C2 (configuration not stated)	TAG inh 92.6
COc1ccc(NC(=O)c2cc3c(-c4ccc(OC)c(OC)c4)nn(C)c3s2)cc1OC	TAG inh 79
COc1ccccc1CNS(=O)(=O)c1c(C)cc(C)cc1C	none (no result: Efflux pump inh)
CC(=O)Nc1sc2c(c1-c1nc3ccccc3s1)CCN(C(C)C)C2	TAG inh 92.1 (no result: HGIII-sPLA2 inh)
CC(C)[C@@H](CO)N1Cc2nnn(Cc3ccccc3)c2-c2ccccc2S1(=O)=O	none (no result: MT1-MMP act inh, Efflux pump inh, TAG inh)
COc1ccc(C2=NOC(COc3ccc4c(C)cc(=O)oc4c3)C2)c(OC)c1 (configuration not stated)	none
COc1cccc(Nc2nc(C)cc(C)c2C(N)=O)c1	none
CC(C)Oc1ccc(CNC(=O)CCCN2C(=O)C(c3ccccc3)Oc3cccnc32)cc1 (configuration not stated)	none (no result: TAG inh)
Cc1ccc(Nc2nc(N)nc(-c3oc4ccccc4c3C)n2)cc1	TAG inh 58 (no result: HGIII-sPLA2 inh)
C[C@@H]1COc2cc(Br)ccc2S(=O)(=O)N1Cc1cn(Cc2ccc(Cl)cc2)nn1	none (no result: MT1-MMP act inh, Efflux pump inh, TAG inh)
O=C(N/N=C/c1cc(Cl)ccc1O)c1ccncc1	TAG inh 53.2
CC1CCCN(C(=O)c2ccc3c(c2NCCO)C(=O)c2ccccc2C3=O)C1 (configuration not stated)	TAG inh 89.7
Cc1ccccc1NC(=O)c1nc(S(C)(=O)=O)ncc1Cl	TAG inh 67.6
Fc1ccc2nc(Nc3nc4cc5c(cc4s3)OCO5)sc2c1	none (no result: TAG inh)
CCN(CC)c1ccc(-c2nn3c(-c4n[nH]c5c4CCC5)nnc3s2)cc1	TAG inh 57.2
Cc1cc(C)nc(NC(=S)N2CCN(c3ncc(C(F)(F)F)cc3Cl)CC2)c1	none (no result: MT1-MMP act inh, Efflux pump inh, TAG inh)
N=c1n(Cc2ccc(Cl)cc2)c2ccccc2n1CC(O)COc1ccccc1 (configuration not stated)	TAG inh 73.2
Nc1ccc(O)c2c1C(=O)c1ccccc1C2=O	none (no result: TAG inh)
Oc1ccc(C=NNc2ccccn2)c(O)c1	TAG inh 52.6 (no result: Efflux pump inh)
N#CCCN1CCN(C(=S)c2ccc(-c3cccc(Cl)c3)o2)CC1	none (no result: TAG inh)
COc1ccc(-c2nc(NC(=O)Cn3c(=O)oc4ccccc43)sc2C)cc1	none (no result: TAG inh)
CC1CCCCC1N(C(=O)c1cc(C2CC2)on1)C1CCCCC1 (configuration not stated)	none (no result: MT1-MMP act inh, Efflux pump inh, TAG inh)
CCCC1CCC2(CC1)CCC2OC(=O)Nc1ccc(F)cc1 (configuration not stated)	none (no result: MT1-MMP act inh, Efflux pump inh, TAG inh)
CCOc1cc(/C=N/Nc2cc(C)nc(-n3nc(C)cc3C)n2)ccc1O	TAG inh 67.6
CC1CN(C(=O)C2CCCC2)C(C)CN1C(=O)C1CCCC1 (configuration not stated)	none (no result: TAG inh)
CN(C(=O)CN1C(=O)NC(c2ccccc2)(c2ccccc2)C1=O)C1CCS(=O)(=O)C1 (configuration not stated)	none
C[C@H]1CN([C@@H](C)CO)C(=O)c2cccc(NC(=O)Nc3ccc(C(F)(F)F)cc3)c2O[C@@H]1CN(C)Cc1ccc(Cl)c(Cl)c1	TAG inh 55.9
CC(C)c1nc(N2CCOCC2)c(C#N)c2c1CCC2	none
Cn1nnnc1Sc1ncnc2scc(-c3cccc(Br)c3)c12	TAG inh 67
COc1ccccc1N1CCN(CCN2C(=O)C3CCCCN3C2=O)CC1 (configuration not stated)	none
Cc1cc(C)c(S(=O)(=O)Nc2ccc3c4c(cccc24)CC3)c(C)c1	TAG inh 58
c1cn2c(NC3CCCCC3)c(-c3ccc(SC4CCCCC4)cc3)nc2cn1	none
O=C1NC(=S)S/C1=C\C=C\c1ccc([N+](=O)[O-])o1	TAG inh 51.2 (no result: Efflux pump inh)
